How the values were obtained:
[1] = test system: Enterovirus A71; assay: Antiviral activity against Human enterovirus 71 infected in monkey African green Vero cells by MTS-based CPE reduction assay; type: functional, organism-based
Summary of the method: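 Vero cells (5 × 10^5) seeded, then given serial compound dilutions plus 100 TCID50 EV71. Incubated at 37 °C for 24-36 h until complete CPE in the virus-infected, compound-free control. Viability read by MTS/PMS at 498 nm. EC50 is the concentration inhibiting virus-induced CPE by 50%. At least three repeats.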

[2] = test system: Enterovirus A71; assay: Antiviral activity against Enterovirus 71 infected in human RD cells after 24 to 36 hrs by MTS-based CPE reduction assay; type: functional, organism-based
Summary of the method: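 RD cells given serial compound dilutions with EV71. Incubated at 37 °C for 24-36 h until full CPE in the virus control. Viability read by MTS/PMS at 498 nm. EC50 is the concentration giving 50% inhibition of virus-induced CPE. At least three independent experiments.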

[3] = Cytotoxicity against african green monkey Vero cells assessed as reduction in cell viability after 24 to 36 hrs by MTS-based CPE reduction assay; conditions: chlorocebus sabaeus
Summary of the method: (§1)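 Noninfected Vero or RD cells exposed to serial compound dilutions under the CPE-assay conditions (37 °C, 24-36 h). Viability measured by MTS/PMS absorbance at 498 nm. CC50 is the concentration causing 50% death of noninfected cells.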

[4] = Selectivity index, ratio of CC50 for african green monkey Vero cells to EC50 for Enterovirus 71; type: toxicity, cell-based; conditions: read-out: Ratio CC50/EC50
Summary of the method: (§2)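 Selectivity index is CC50/EC50, both taken from MTS-based CPE reduction assays in the same cell line (Vero or RD).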

[5] = test system: RD; assay: Cytotoxicity against human RD cells assessed as reduction in cell viability after 24 to 36 hrs by MTS-based CPE reduction assay; type: functional; summary of the method: as §1
[6] = Selectivity index, ratio of CC50 for human RD cells to EC50 for Enterovirus 71; type: toxicity, cell-based; conditions: read-out: Ratio CC50/EC50; summary of the method: as §2
[7] = Enterovirus A, Vero, read-out: EC50
[8] = Enterovirus A, RD, read-out: EC50

Row | Compound | EC50 [1, 7] [µM] | EC50 [2, 8] [µM] | EC50 ([1]; vero) | EC50 ([2]; rd) | CC50 [3] [µM] | selectivity ratio [4] | CC50 [5] [µM] | selectivity ratio [6]
1 | COc1ccccc1C(=O)NNc1c(Cl)cccc1Cl | > 100 | > 100 | – | – | – | – | – | –
2 | O=C(NNc1c(Cl)cccc1Cl)c1ccc(Br)cc1 | – | – | Not Active | Not Active | – | – | – | –
3 | Cc1ccc(C(=O)NNc2c(Cl)cccc2Cl)cc1 | 1.28 | 0.96 | – | – | > 271 | > 212 | > 271 | > 281
4 | CCc1ccc(C(=O)NNc2c(Cl)cccc2Cl)cc1 | 0.94 | 1.68 | – | – | > 259 | > 275 | > 259 | > 154
5 | COc1ccc(C(=O)NNc2c(Cl)cccc2Cl)cc1 | 0.68 | 1.36 | – | – | > 257 | > 378 | > 257 | > 189
6 | CCCc1ccc(C(=O)NNc2c(Br)cccc2Br)cc1 | 3.54 | 4.62 | – | – | > 194 | > 54.8 | > 194 | > 42
7 | O=C(NNc1c(Cl)cccc1Cl)c1ccccn1 | > 100 | > 100 | – | – | – | – | – | –
8 | O=C(NNc1c(Cl)cccc1Cl)c1ccc(Cl)cc1 | > 100 | > 100 | – | – | – | – | – | –
9 | Cc1ccc(C(=O)NNc2c(C)cccc2C)cc1 | 5.31 | 13.6 | – | – | > 315 | > 59.2 | > 315 | > 23.2
10 | N#Cc1ccc(C(=O)NNc2c(Cl)cccc2Cl)cc1 | – | – | Not Active | Not Active | – | – | – | –
11 | COc1ccc(C(=O)NNc2c(Br)cccc2Br)cc1 | 3.32 | 2.63 | – | – | > 200 | > 60.2 | > 200 | > 76.1
12 | COc1ccc(C(=O)NNc2c(C)cccc2Cl)cc1 | 5.74 | 15.4 | – | – | > 275 | > 47.9 | > 275 | > 17.9
13 | CCCc1ccc(C(=O)NNc2c(F)cccc2F)cc1 | 27.4 | 51.4 | – | – | > 276 | > 10.1 | > 276 | > 5.4
14 | O=C(NNc1c(Br)cccc1Br)c1ccccc1 | 0.86 | 2.43 | – | – | > 216 | > 251 | > 216 | > 89.1
15 | CCOc1ccc(NNC(=O)c2c(Cl)cccc2Cl)cc1 | > 100 | > 100 | – | – | – | – | – | –
16 | CCCc1ccc(C(=O)NNc2c(C)cccc2C)cc1 | 0.95 | 2.64 | – | – | > 283 | > 298 | > 283 | > 107
17 | CC(C)c1cccc(C(C)C)c1NNC(=O)c1ccc(C(C)(C)C)cc1 | > 100 | > 100 | – | – | – | – | – | –
18 | Cc1cccc(Cl)c1NNC(=O)c1ccc(N(C)C)cc1 | 0.28 | 0.16 | – | – | 92.8 | 332 | 106 | 682
19 | CCOc1ccc(C(=O)NNc2c(Br)cccc2Br)cc1 | 0.37 | 0.53 | – | – | > 193 | > 522 | > 193 | > 362
20 | Cc1ccc(C(=O)NNc2c(C)cccc2Cl)cc1 | 13 | 26.9 | – | – | > 291 | > 22.5 | > 291 | > 10.8

Row | Compound | EC50 [1, 7] [µM] | EC50 [2, 8] [µM] | EC50 ([1]; vero) | EC50 ([2]; rd) | CC50 [3] [µM] | selectivity ratio [4] | CC50 [5] [µM] | selectivity ratio [6]
21 | CCc1ccc(C(=O)NNc2c(C)cccc2C)cc1 | 1.57 | 2.75 | – | – | 135 | 86.2 | 164 | 59.7
22 | CN(C)c1ccc(C(=O)NNc2c(F)cccc2F)cc1 | 17.9 | 23.5 | – | – | > 275 | > 15.3 | > 275 | > 11.7
23 | CSc1ccc(C(=O)NNc2c(C)cccc2Cl)cc1 | 6.13 | 15.4 | – | – | 107 | 17.4 | 134 | 8.7
24 | CCOc1ccc(C(=O)NNc2c(Cl)cc(Cl)cc2Cl)cc1 | > 100 | > 100 | – | – | – | – | – | –
25 | COc1ccccc1C(=O)NNc1c(Br)cccc1Br | 54.2 | > 100 | – | – | 109 | 2 | – | –
26 | CCc1cccc(CC)c1NNC(=O)c1ccc(C(C)(C)C)cc1 | > 100 | > 100 | – | – | – | – | – | –
27 | CCCc1ccc(C(=O)NNc2c(C)cccc2Cl)cc1 | 0.92 | 2.16 | – | – | 80.2 | 87.2 | 113 | 52.4
28 | CCOc1ccc(C(=O)NNc2c(F)cccc2F)cc1 | 66.7 | > 100 | – | – | > 274 | > 4.1 | – | –
29 | CCc1ccc(C(=O)NNc2c(Br)cccc2Br)cc1 | 0.93 | 1.58 | – | – | > 201 | > 216 | > 201 | > 127
30 | Cc1cccc(C)c1NNC(=O)c1ccc(N(C)C)cc1 | 0.29 | 0.69 | – | – | > 282 | > 974 | > 282 | > 411
31 | CCOc1ccc(C(=O)NNc2c(C)cccc2Cl)cc1 | 0.39 | 0.82 | – | – | > 262 | > 673 | > 262 | > 319
32 | CC(C)(C)c1ccc(C(=O)NNc2c(Cl)cccc2Cl)cc1 | 0.47 | 0.85 | – | – | 30.8 | 65.6 | 36.7 | 43.2
33 | CCCc1ccc(C(=O)NNc2c(Cl)cccc2Cl)cc1 | 0.42 | 0.44 | – | – | > 248 | > 589 | > 248 | > 562
34 | CCOc1ccc(C(=O)NNc2c(Cl)cccc2Cl)cc1 | 0.33 | 0.37 | – | – | > 246 | > 746 | > 246 | > 665
35 | COc1ccc(C(=O)NNc2c(F)cccc2F)cc1 | 74 | > 100 | – | – | > 288 | > 3.9 | – | –
36 | O=C(NNc1c(Cl)cccc1Cl)c1ccc(F)cc1 | – | – | Not Active | Not Active | – | – | – | –
37 | O=C(NNc1c(Cl)cccc1Cl)c1cccc(Cl)c1 | – | – | Not Active | Not Active | – | – | – | –
38 | O=C(NNc1c(Cl)cccc1Cl)c1ccccc1 | > 100 | > 100 | – | – | – | – | – | –
39 | O=C(NNc1c(Cl)cccc1Cl)c1cccs1 | > 100 | > 100 | – | – | – | – | – | –
40 | O=C(NNc1c(Cl)cccc1Cl)c1ccc([N+](=O)[O-])cc1 | – | – | Not Active | Not Active | – | – | – | –
